# Measured values reported in ChEMBL document CHEMBL1156226, “Synthesis and structure-activity relationship studies of peptidomimetic PKB/Akt inhibitors: the significance of backbone interactions” (Bioorg Med Chem, 2010).
# Square brackets hold non-standard residues; d marks the D form. Peptide text beside a SMILES is read from it. Gly(N-4-hydroxybenzyl) = O=C(O)CNCc1ccc(O)cc1; Gly(N-(CH2)3-guanidino) = N=C(N)NCCCNCC(=O)O; hLeu = CC(C)CC[C@H](N)C(=O)O; NMeNva = CCC[C@H](NC)C(=O)O; Nva = CCC[C@H](N)C(=O)O; Dap = NC[C@H](N)C(=O)O; NPrGly = CCCNCC(=O)O
# Tests used:
# [1] = target: T1, RAC-alpha serine/threonine-protein kinase (Homo sapiens, UniProt P31749); experiment: Inhibition of PKB at 20 uM by radioactive kinase assay relative to control
# T1 sequence (P31749 whole entry): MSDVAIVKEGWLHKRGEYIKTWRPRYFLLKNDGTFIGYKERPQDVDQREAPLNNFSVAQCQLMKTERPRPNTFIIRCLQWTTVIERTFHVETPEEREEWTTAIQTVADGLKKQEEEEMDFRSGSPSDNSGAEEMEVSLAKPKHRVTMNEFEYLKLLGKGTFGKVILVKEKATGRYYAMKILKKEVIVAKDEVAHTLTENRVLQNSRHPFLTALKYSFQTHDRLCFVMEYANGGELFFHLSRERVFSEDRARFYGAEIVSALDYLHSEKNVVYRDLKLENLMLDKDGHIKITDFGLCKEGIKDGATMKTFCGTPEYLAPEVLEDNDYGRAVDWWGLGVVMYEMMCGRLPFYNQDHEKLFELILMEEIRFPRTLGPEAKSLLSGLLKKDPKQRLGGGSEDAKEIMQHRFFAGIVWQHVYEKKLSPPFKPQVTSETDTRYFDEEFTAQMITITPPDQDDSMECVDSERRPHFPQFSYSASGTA
# Summary of the method: (§1)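 PKB/Akt enzyme HisAPHPKBEEEFlag, partly purified in one step on Ni-NTA agarose. The radioactive kinase reaction contains 50 mM Hepes pH 7.4, 0.1 mM EGTA, 0.1% 2-mercaptoethanol, 10 mM magnesium acetate, 3 uM RPRTSSF peptide substrate, 10 uM [γ32P]ATP and 0.005 units enzyme. Inhibition is given as percent reduction of activity against a no-inhibitor control. IC50 values, with 95% confidence ranges, come from curve fitting.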
# [2] = target: T1, RAC-alpha serine/threonine-protein kinase; experiment: Inhibition of PKB at 100 uM by radioactive kinase assay relative to control; summary of the method: as §1
# [3] = target: T1, RAC-alpha serine/threonine-protein kinase; experiment: Inhibition of PKB at 5 uM by radioactive kinase assay relative to control; summary of the method: as §1
Compound,inhibition [1] [%],inhibition [2] [%],inhibition [3] [%]
CCC[C@H](NC(=O)[C@H](CCCNC(=N)N)NC(=O)[C@@H]1CCCN1C(=O)[C@H](CCCNC(=N)N)NC(=O)[C@H](N)CCCCN)C(=O)N[C@@H](Cc1ccc(O)cc1)C(=O)N[C@@H](CN)C(=O)N[C@@H](CCC(C)C)C(=O)O,48,,
CCCN(CC(=O)N[C@@H](Cc1ccc(O)cc1)C(=O)N[C@@H](CN)C(=O)N[C@@H](CCC(C)C)C(N)=O)C(=O)[C@H](CCCNC(=N)N)NC(=O)[C@@H]1CCCN1C(=O)[C@H](CCCNC(=N)N)NC(C)=O (Ac-RPR[NPrGly]Y[Dap][hLeu]-NH2),,0,
CCC[C@H](NC(=O)[C@H](CCCNC(=N)N)NC(=O)[C@@H]1CCCN1C(=O)[C@H](CCCNC(=N)N)NC(C)=O)C(=O)N(CC(=O)N[C@@H](CN)C(=O)N[C@@H](CCC(C)C)C(N)=O)Cc1ccc(O)cc1 (Ac-RPR[Nva][Gly(N-4-hydroxybenzyl)][Dap][hLeu]-NH2),,49,
CCC[C@H](NC(=O)[C@H](CCCNC(=N)N)NC(=O)[C@@H]1CCCN1C(=O)[C@H](CCCNC(=N)N)NC(C)=O)C(=O)N(CC(=O)N[C@@H](CN)C(=O)N[C@@H](CCC(C)C)C(=O)O)Cc1ccc(O)cc1 (Ac-RPR[Nva][Gly(N-4-hydroxybenzyl)][Dap][hLeu]-OH),,28,
CCC[C@@H](C(=O)N[C@@H](Cc1ccc(O)cc1)C(=O)N[C@@H](CN)C(=O)N[C@@H](CCC(C)C)C(N)=O)N(C)C(=O)[C@H](CCCNC(=N)N)NC(=O)[C@@H]1CCCN1C(=O)[C@@H](N)CCCNC(=N)N (H-RPR[NMeNva]Y[Dap][hLeu]-NH2),,62,
CCCN(CC(=O)N[C@@H](Cc1ccc(O)cc1)C(=O)N[C@@H](CN)C(=O)N[C@@H](CCC(C)C)C(N)=O)C(=O)[C@H](CCCNC(=N)N)NC(=O)[C@@H]1CCCN1C(=O)[C@@H](N)CCCNC(=N)N (H-RPR[NPrGly]Y[Dap][hLeu]-NH2),,16,
CCC[C@H](NC(=O)[C@H](CCCNC(=N)N)NC(=O)[C@@H]1CCCN1C(=O)[C@@H](N)CCCNC(=N)N)C(=O)N(CC(=O)N[C@@H](CN)C(=O)N[C@@H](CCC(C)C)C(N)=O)Cc1ccc(O)cc1 (H-RPR[Nva][Gly(N-4-hydroxybenzyl)][Dap][hLeu]-NH2),,85,23
CCC[C@H](NC(=O)CN(CCCNC(=N)N)C(=O)[C@@H]1CCCN1C(=O)[C@@H](N)CCCNC(=N)N)C(=O)N[C@@H](Cc1ccc(O)cc1)C(=O)N[C@@H](CN)C(=O)N[C@@H](CCC(C)C)C(N)=O (H-RP[Gly(N-(CH2)3-guanidino)][Nva]Y[Dap][hLeu]-NH2),,30,
CCC[C@H](NC(=O)[C@H](CCCNC(=N)N)NC(=O)[C@@H]1CCCN1C(=O)CNCCCNC(=N)N)C(=O)N[C@@H](Cc1ccc(O)cc1)C(=O)N[C@@H](CN)C(=O)N[C@@H](CCC(C)C)C(N)=O (H-[Gly(N-(CH2)3-guanidino)]PR[Nva]Y[Dap][hLeu]-NH2),,95,32
CCC[C@H](NC(=O)[C@H](CCCNC(=N)N)NC(=O)[C@@H]1CCCN1C(=O)[C@@H](N)CCCNC(=N)N)C(=O)N[C@@H](Cc1ccc(O)cc1)C(=O)N(C)[C@@H](CN)C(=O)N[C@@H](CCC(C)C)C(=O)O (HELM PEPTIDE1{R.P.R.[Nva].Y.[CN([C@@H](CN)C(=O)[*:2])[*:1]].[CC(C)CC[C@H](N[*:1])C(=O)O]}$$$$V2.0),,0,
CCC[C@H](NC(=O)[C@H](CCCNC(=N)N)NC(=O)[C@@H]1CCCN1C(=O)[C@@H](N)CCCNC(=N)N)C(=O)N[C@@H](Cc1ccc(O)cc1)C(=O)N(C)[C@@H](CN)C(=O)N[C@@H](CCC(C)C)C(N)=O (HELM PEPTIDE1{R.P.R.[Nva].Y.[CN([C@@H](CN)C(=O)[*:2])[*:1]].[CC(C)CC[C@H](N[*:1])C(=O)[*:2]].[am]}$$$$V2.0),,75,
CCC[C@H](NC(=O)[C@H](CCCNC(=N)N)NC(=O)[C@@H]1CCCN1C(=O)[C@@H](N)CCCNC(=N)N)C(=O)N[C@@H](Cc1ccc(O)cc1)C(=O)N[C@@H](CN)C(=O)N(C)[C@@H](CCC(C)C)C(N)=O (HELM PEPTIDE1{R.P.R.[Nva].Y.[NC[C@H](N[*:1])C(=O)[*:2]].[CC(C)CC[C@@H](C(=O)[*:2])N(C)[*:1]].[am]}$$$$V2.0),,86,5
CCC[C@H](NC(=O)[C@H](CCCNC(=N)N)NC(=O)[C@@H]1CCCN1C(=O)[C@@H](N)CCCNC(=N)N)C(=O)N[C@@H](Cc1ccc(O)cc1)C(=O)N[C@@H](CN)C(=O)N[C@@H](CCC(C)C)C(=O)O (HELM PEPTIDE1{R.P.R.[Nva].Y.[NC[C@H](N[*:1])C(=O)[*:2]].[CC(C)CC[C@H](N[*:1])C(=O)O]}$$$$V2.0),,95,51
CCC[C@H](NC(=O)[C@H](CCCNC(=N)N)NC(=O)[C@@H]1CCCN1C(=O)[C@@H](N)CCCNC(=N)N)C(=O)N[C@@H](Cc1ccc(O)cc1)C(=O)N[C@@H](CN)C(=O)N(CC(N)=O)CC(C)CC (stereo partly drawn) (HELM PEPTIDE1{R.P.R.[Nva].Y.[NC[C@H](N[*:1])C(=O)[*:2]].[CCC(C)CN(CC(=O)[*:2])[*:1]].[am]}$$$$V2.0),,39,
CCC[C@H](NC(=O)[C@H](CCCNC(=N)N)NC(=O)[C@@H]1CCCN1C(=O)[C@@H](N)CCCNC(=N)N)C(=O)N(C)[C@@H](Cc1ccc(O)cc1)C(=O)N[C@@H](CN)C(=O)N[C@@H](CCC(C)C)C(N)=O (HELM PEPTIDE1{R.P.R.[Nva].[meY].[NC[C@H](N[*:1])C(=O)[*:2]].[CC(C)CC[C@H](N[*:1])C(=O)[*:2]].[am]}$$$$V2.0),,88,13
CCC[C@H](NC(=O)[C@H](CCCNC(=N)N)N(C)C(=O)[C@@H]1CCCN1C(=O)[C@@H](N)CCCNC(=N)N)C(=O)N[C@@H](Cc1ccc(O)cc1)C(=O)N[C@@H](CN)C(=O)N[C@@H](CCC(C)C)C(=O)O (HELM PEPTIDE1{R.P.[meR].[Nva].Y.[NC[C@H](N[*:1])C(=O)[*:2]].[CC(C)CC[C@H](N[*:1])C(=O)O]}$$$$V2.0),,42,
CCC[C@H](NC(=O)[C@H](CCCNC(=N)N)N(C)C(=O)[C@@H]1CCCN1C(=O)[C@@H](N)CCCNC(=N)N)C(=O)N[C@@H](Cc1ccc(O)cc1)C(=O)N[C@@H](CN)C(=O)N[C@@H](CCC(C)C)C(N)=O (HELM PEPTIDE1{R.P.[meR].[Nva].Y.[NC[C@H](N[*:1])C(=O)[*:2]].[CC(C)CC[C@H](N[*:1])C(=O)[*:2]].[am]}$$$$V2.0),,92,39
CCC[C@H](NC(=O)[C@H](CCCNC(=N)N)NC(=O)[C@@H]1CCCN1C(=O)[C@H](CCCNC(=N)N)NC(C)=O)C(=O)N[C@@H](Cc1ccc(O)cc1)C(=O)N(C)[C@@H](CN)C(=O)N[C@@H](CCC(C)C)C(=O)O (HELM PEPTIDE1{[ac].R.P.R.[Nva].Y.[CN([C@@H](CN)C(=O)[*:2])[*:1]].[CC(C)CC[C@H](N[*:1])C(=O)O]}$$$$V2.0),,1,
CCC[C@H](NC(=O)[C@H](CCCNC(=N)N)NC(=O)[C@@H]1CCCN1C(=O)[C@H](CCCNC(=N)N)NC(C)=O)C(=O)N[C@@H](Cc1ccc(O)cc1)C(=O)N(C)[C@@H](CN)C(=O)N[C@@H](CCC(C)C)C(N)=O (HELM PEPTIDE1{[ac].R.P.R.[Nva].Y.[CN([C@@H](CN)C(=O)[*:2])[*:1]].[CC(C)CC[C@H](N[*:1])C(=O)[*:2]].[am]}$$$$V2.0),,33,
CCC[C@H](NC(=O)[C@H](CCCNC(=N)N)NC(=O)[C@@H]1CCCN1C(=O)[C@H](CCCNC(=N)N)NC(C)=O)C(=O)N[C@@H](Cc1ccc(O)cc1)C(=O)N[C@@H](CN)C(=O)N(C)[C@@H](CCC(C)C)C(=O)O (HELM PEPTIDE1{[ac].R.P.R.[Nva].Y.[NC[C@H](N[*:1])C(=O)[*:2]].[CC(C)CC[C@@H](C(=O)O)N(C)[*:1]]}$$$$V2.0),,1,
CCC[C@H](NC(=O)[C@H](CCCNC(=N)N)NC(=O)[C@@H]1CCCN1C(=O)[C@H](CCCNC(=N)N)NC(C)=O)C(=O)N[C@@H](Cc1ccc(O)cc1)C(=O)N[C@@H](CN)C(=O)N(C)[C@@H](CCC(C)C)C(N)=O (HELM PEPTIDE1{[ac].R.P.R.[Nva].Y.[NC[C@H](N[*:1])C(=O)[*:2]].[CC(C)CC[C@@H](C(=O)[*:2])N(C)[*:1]].[am]}$$$$V2.0),,29,
CCC[C@H](NC(=O)[C@H](CCCNC(=N)N)NC(=O)[C@@H]1CCCN1C(=O)[C@H](CCCNC(=N)N)NC(C)=O)C(=O)N[C@@H](Cc1ccc(O)cc1)C(=O)N[C@@H](CN)C(=O)N[C@@H](CCC(C)C)C(=O)O (HELM PEPTIDE1{[ac].R.P.R.[Nva].Y.[NC[C@H](N[*:1])C(=O)[*:2]].[CC(C)CC[C@H](N[*:1])C(=O)O]}$$$$V2.0),,66,
CCC[C@H](NC(=O)[C@H](CCCNC(=N)N)NC(=O)[C@@H]1CCCN1C(=O)[C@H](CCCNC(=N)N)NC(C)=O)C(=O)N[C@@H](Cc1ccc(O)cc1)C(=O)N[C@@H](CN)C(=O)N[C@@H](CCC(C)C)C(N)=O (HELM PEPTIDE1{[ac].R.P.R.[Nva].Y.[NC[C@H](N[*:1])C(=O)[*:2]].[CC(C)CC[C@H](N[*:1])C(=O)[*:2]].[am]}$$$$V2.0),,92,45
CCC[C@H](NC(=O)[C@H](CCCNC(=N)N)NC(=O)[C@@H]1CCCN1C(=O)[C@H](CCCNC(=N)N)NC(C)=O)C(=O)N[C@@H](Cc1ccc(O)cc1)C(=O)N[C@@H](CN)C(=O)N(CC(=O)O)CC(C)CC (stereo partly drawn) (HELM PEPTIDE1{[ac].R.P.R.[Nva].Y.[NC[C@H](N[*:1])C(=O)[*:2]].[CCC(C)CN(CC(=O)O)[*:1]]}$$$$V2.0),,4,
CCC[C@H](NC(=O)[C@H](CCCNC(=N)N)NC(=O)[C@@H]1CCCN1C(=O)[C@H](CCCNC(=N)N)NC(C)=O)C(=O)N[C@@H](Cc1ccc(O)cc1)C(=O)N[C@@H](CN)C(=O)N(CC(N)=O)CC(C)CC (stereo partly drawn) (HELM PEPTIDE1{[ac].R.P.R.[Nva].Y.[NC[C@H](N[*:1])C(=O)[*:2]].[CCC(C)CN(CC(=O)[*:2])[*:1]].[am]}$$$$V2.0),,1,
CCC[C@H](NC(=O)[C@H](CCCNC(=N)N)NC(=O)[C@@H]1CCCN1C(=O)[C@H](CCCNC(=N)N)NC(C)=O)C(=O)N(C)[C@@H](Cc1ccc(O)cc1)C(=O)N[C@@H](CN)C(=O)N[C@@H](CCC(C)C)C(N)=O (HELM PEPTIDE1{[ac].R.P.R.[Nva].[meY].[NC[C@H](N[*:1])C(=O)[*:2]].[CC(C)CC[C@H](N[*:1])C(=O)[*:2]].[am]}$$$$V2.0),,40,
